{
  "source": "paper PMC4452124",
  "about": "(Toxicology research, 2014)",
  "key": {"human BCRP [1]": {"biological_target": "T1, human BCRP (Homo sapiens, UniProt Q9UNQ0)", "T1 sequence (Q9UNQ0 1-655)": "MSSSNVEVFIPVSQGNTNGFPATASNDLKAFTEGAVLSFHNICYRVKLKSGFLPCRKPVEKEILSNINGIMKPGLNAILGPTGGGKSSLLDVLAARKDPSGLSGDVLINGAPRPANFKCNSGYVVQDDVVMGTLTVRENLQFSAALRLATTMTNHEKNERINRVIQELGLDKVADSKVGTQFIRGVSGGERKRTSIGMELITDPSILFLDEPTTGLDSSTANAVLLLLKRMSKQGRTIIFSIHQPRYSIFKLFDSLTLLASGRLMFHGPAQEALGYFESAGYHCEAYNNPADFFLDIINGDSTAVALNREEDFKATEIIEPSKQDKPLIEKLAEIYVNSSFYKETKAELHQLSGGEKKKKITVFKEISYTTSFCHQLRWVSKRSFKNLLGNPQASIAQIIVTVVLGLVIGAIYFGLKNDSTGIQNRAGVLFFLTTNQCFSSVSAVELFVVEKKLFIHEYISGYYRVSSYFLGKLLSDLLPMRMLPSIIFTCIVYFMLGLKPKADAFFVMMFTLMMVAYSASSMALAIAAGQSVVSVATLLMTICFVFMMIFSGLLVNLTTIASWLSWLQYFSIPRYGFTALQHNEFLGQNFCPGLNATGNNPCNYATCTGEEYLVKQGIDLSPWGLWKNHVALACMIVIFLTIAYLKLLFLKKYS", "experiment": "biochemical"}, "human BCRP [2]": {"biological_target": "T1, human BCRP", "experiment": "biochemical", "remark": "listed apart in the source"}, "BCRP in BeWo cells [3]": {"biological_target": "T2, BCRP in BeWo cells (Homo sapiens, UniProt Q9UNQ0)", "T2 sequence (Q9UNQ0 1-655)": "T1 sequence (Q9UNQ0 1-655)"}, "human BCRP [4]": {"biological_target": "T1, human BCRP"}, "human BCRP [5]": {"biological_target": "T1, human BCRP", "experiment": "BCRP ATPase assay, activation of baseline activity", "assay_type": "biochemical", "conditions": "absence of sulfasalazine"}, "BCRP (wild-type)": {"system": "BCRP (wild-type)", "experiment": "alamarBlue cell viability, HEK cells expressing WT BCRP", "assay_type": "cell-based", "conditions": "human"}, "[6]": {"experiment": "alamarBlue cell viability, HEK cells expressing empty vector", "assay_type": "cell-based", "conditions": "human"}, "BCRP (Q141K variant)": {"system": "BCRP (Q141K variant)", "experiment": "alamarBlue cell viability, HEK cells expressing Q141K BCRP", "assay_type": "cell-based", "conditions": "human"}, "WT BCRP in HEK cells": {"biological_target": "T3, WT BCRP in HEK cells (Homo sapiens, UniProt Q9UNQ0)", "T3 sequence (Q9UNQ0 1-655)": "T1 sequence (Q9UNQ0 1-655)", "experiment": "Hoechst 33342 fluorescent substrate transport assay in WT BCRP HEK cells", "assay_type": "cell-based", "conditions": "Hoechst 33342 7 μM"}, "Bcrp": {"biological_target": "T4, Bcrp (Mus musculus, UniProt Q7TMS5)", "T4 sequence (Q7TMS5 1-657)": "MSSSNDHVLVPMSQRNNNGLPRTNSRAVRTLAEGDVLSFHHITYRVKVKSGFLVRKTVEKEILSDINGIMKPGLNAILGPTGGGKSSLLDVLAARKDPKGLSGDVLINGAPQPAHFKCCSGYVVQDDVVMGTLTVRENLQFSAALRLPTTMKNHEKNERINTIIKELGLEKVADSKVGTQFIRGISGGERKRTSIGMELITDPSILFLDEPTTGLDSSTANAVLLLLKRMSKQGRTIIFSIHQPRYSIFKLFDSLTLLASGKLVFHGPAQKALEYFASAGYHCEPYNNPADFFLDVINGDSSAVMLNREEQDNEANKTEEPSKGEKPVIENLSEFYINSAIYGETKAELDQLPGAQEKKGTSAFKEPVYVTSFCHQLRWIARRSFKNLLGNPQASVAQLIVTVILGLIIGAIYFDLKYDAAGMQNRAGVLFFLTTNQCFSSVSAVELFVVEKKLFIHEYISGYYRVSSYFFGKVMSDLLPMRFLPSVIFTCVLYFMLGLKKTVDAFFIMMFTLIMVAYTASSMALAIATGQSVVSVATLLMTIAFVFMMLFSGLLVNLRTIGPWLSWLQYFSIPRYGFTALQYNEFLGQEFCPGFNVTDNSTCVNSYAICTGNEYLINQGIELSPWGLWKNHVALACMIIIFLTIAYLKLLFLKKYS", "experiment": "Pilot study of plasma zearalenone in Bcrp-null versus wild-type mice", "assay_type": "in vivo", "conditions": "after oral dosing, pilot studies, data not shown"}, "[7]": {"system": "BCRP protein expression in BeWo cells", "experiment": "Western blot of BCRP protein in BeWo cells after zearalenone exposure", "assay_type": "cell-based, human", "conditions": "48 h, 1 or 10 μM", "summary_of_the_method": "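BeWo choriocarcinoma cells grown in DMEM F-12 with 10% FBS and 1% penicillin-streptomycin at 37°C, 5% CO2, used at 80–90% confluence, then exposed to test compound (0, 1 or 10 μM). Lysate protein measured by BCA; 5 μg resolved on 4–12% Bis-Tris SDS gels and probed for BCRP (~72 kDa), with β-actin as loading control. Bands semi-quantified.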"}, "BCRP in BeWo cells [8]": {"biological_target": "T2, BCRP in BeWo cells", "experiment": "Intracellular zearalenone accumulation by ELISA in BeWo cells", "assay_type": "cell-based", "conditions": "zearalenone 10 μM, Ko143 1 μM"}, "[9]": {"conditions": "Inhibitory Concentration (IC50) Vesicle Assay, Lucifer yellow (50 μM) transport, 2 min, 37°C"}, "[10]": {"conditions": "BeWo cells, Hoechst 33342 15 μM"}},
  "note": "Like-named read-outs stand apart in the source and are kept apart here.",
  "data": [
    {"compound": "Fc1ccc([C@]2(Cn3cncn3)O[C@H]2c2ccccc2Cl)cc1", "note": "(racemic) [Epoxiconazole, epoxiconazole]", "values": [
      {"measurement": "IC50", "setting": "human BCRP [1]", "result": "> 100", "unit": "µM"},
      {"measurement": "IC50", "setting": "human BCRP [2]; [9]", "result": 64.7, "unit": "µM"}
    ]},
    {"compound": "CC(C)(c1ccc(O)cc1)c1ccc(O)cc1", "note": "[Bisphenol A, bisphenol A]", "values": [
      {"measurement": "Concentration that increased intracellular Hoechst 33342 fluorescence", "setting": "BCRP in BeWo cells [3]; [10]", "result": 50, "unit": "µM"},
      {"measurement": "IC50", "setting": "human BCRP [1]", "result": "> 100", "unit": "µM"},
      {"measurement": "IC50", "setting": "human BCRP [2]; [9]", "result": 55.5, "unit": "µM"}
    ]},
    {"compound": "O=c1c(-c2ccc(O)cc2)coc2cc(O)cc(O)c12", "note": "[Genistein, genistein]", "values": [
      {"measurement": "Concentration that increased intracellular Hoechst 33342 fluorescence", "setting": "BCRP in BeWo cells [3]; human", "result": "≥ 10", "unit": "µM"},
      {"measurement": "Increase in retention of Hoechst 33342", "setting": "BCRP in BeWo cells [3]; human", "result": "50–100%"},
      {"measurement": "Change in BCRP-mediated ATPase activity", "setting": "human BCRP [4]", "result": "no change in ATPase activity was detected"},
      {"measurement": "IC50", "setting": "human BCRP [2]; Inhibitory Concentration (IC50) Vesicle Assay", "result": 1.9, "unit": "µM"},
      {"measurement": "Concentration that stimulated baseline ATPase activity", "setting": "human BCRP [5]", "result": "≥ 0.01", "unit": "µM"}
    ]},
    {"compound": "COc1ccc(C(c2ccc(OC)cc2)C(Cl)(Cl)Cl)cc1", "note": "[Methoxychlor, methoxychlor]", "values": [
      {"measurement": "Concentration that increased intracellular Hoechst 33342 fluorescence", "setting": "BCRP in BeWo cells [3]; [10]", "result": 100, "unit": "µM"},
      {"measurement": "IC50", "setting": "human BCRP [1]", "result": 5.2, "unit": "µM"},
      {"measurement": "IC50", "setting": "human BCRP [2]; [9]", "result": 38, "unit": "µM"}
    ]},
    {"compound": "O=C1c2c(O)ccc(O)c2C(=O)c2c(NCCNCCO)ccc(NCCNCCO)c21", "note": "[Mitoxantrone, mitoxantrone, reference compound]", "values": [
      {"measurement": "CC50", "setting": "BCRP (wild-type)", "result": 3.19, "unit": "µM"},
      {"measurement": "CC50", "setting": "[6]", "result": 0.34, "unit": "µM"},
      {"measurement": "CC50", "setting": "BCRP (Q141K variant)", "result": 1.14, "unit": "µM"}
    ]},
    {"compound": "CCCCC(C#N)(Cn1cncn1)c1ccc(Cl)cc1", "note": "(stereo not drawn) [Myclobutanil, myclobutanil]", "values": [
      {"measurement": "IC50", "setting": "human BCRP [1]", "result": 79, "unit": "µM"},
      {"measurement": "IC50", "setting": "human BCRP [2]; [9]", "result": 62.7, "unit": "µM"}
    ]},
    {"compound": "CCCN(CCOc1c(Cl)cc(Cl)cc1Cl)C(=O)n1ccnc1", "note": "[Prochloraz, prochloraz]", "values": [
      {"measurement": "IC50", "setting": "human BCRP [1]", "result": 42.6, "unit": "µM"},
      {"measurement": "IC50", "setting": "human BCRP [2]; [9]", "result": 18.7, "unit": "µM"}
    ]},
    {"compound": "C#CCOS(=O)OC1CCCCC1Oc1ccc(C(C)(C)C)cc1", "note": "(stereo not drawn) [Propargite, propargite]", "values": [
      {"measurement": "IC50", "setting": "human BCRP [1]", "result": 2.6, "unit": "µM"},
      {"measurement": "IC50", "setting": "human BCRP [2]; [9]", "result": 31.8, "unit": "µM"}
    ]},
    {"compound": "CCCC1COC(Cn2cncn2)(c2ccc(Cl)cc2Cl)O1", "note": "(stereo not drawn) [Propiconazole, propiconazole]", "values": [
      {"measurement": "IC50", "setting": "human BCRP [1]", "result": 63.6, "unit": "µM"},
      {"measurement": "IC50", "setting": "human BCRP [2]; [9]", "result": 51.3, "unit": "µM"}
    ]},
    {"compound": "CC(C)(C)C(O)(CCc1ccc(Cl)cc1)Cn1cncn1", "note": "(stereo not drawn) [Tebuconazole, tebuconazole]", "values": [
      {"measurement": "IC50", "setting": "human BCRP [1]", "result": "> 100", "unit": "µM"},
      {"measurement": "IC50", "setting": "human BCRP [2]; [9]", "result": 41.1, "unit": "µM"}
    ]},
    {"compound": "CCC[CH2][Sn]([CH2]CCC)[CH2]CCC", "note": "[Tributyltin, tributyltin]", "values": [
      {"measurement": "Increase in retention of Hoechst 33342", "setting": "BCRP in BeWo cells [3]; BeWo cells", "result": "50–100%"},
      {"measurement": "Concentration that increased intracellular Hoechst 33342 fluorescence", "setting": "BCRP in BeWo cells [3]; [10]", "result": "≥ 10", "unit": "µM"},
      {"measurement": "IC50", "setting": "human BCRP [2]; read-out: Inhibitory Concentration (IC50) Vesicle Assay, Lucifer yellow (50 μM) transport, 2 min, 37°C", "result": 30.5, "unit": "µM"}
    ]},
    {"compound": "C[C@H]1CCCC(=O)CCC/C=C/c2cc(O)cc(O)c2C(=O)O1", "note": "[Zearalenone, zearalenone]", "values": [
      {"measurement": "Concentration that increased intracellular Hoechst 33342 fluorescence", "setting": "BCRP in BeWo cells [3]; [10]", "result": 50, "unit": "µM"},
      {"measurement": "IC50", "setting": "human BCRP [1]", "result": 40.6, "unit": "µM"},
      {"measurement": "CC50 at 72 h", "setting": "BCRP (wild-type)", "result": 171, "unit": "µM"},
      {"measurement": "CC50 at 72 h", "setting": "[6]", "result": 45.6, "unit": "µM"},
      {"measurement": "Concentrations that increased Hoechst accumulation", "setting": "WT BCRP in HEK cells", "result": "10 to 100", "unit": "µM"},
      {"measurement": "IC50", "setting": "human BCRP [2]; [9]", "result": 4.8, "unit": "µM"},
      {"measurement": "Plasma zearalenone levels, Bcrp-null mice compared to wild-types", "setting": "Bcrp", "result": "~ 10 fold"},
      {"measurement": "Effect on BCRP protein expression", "setting": "[7]", "result": "did not alter BCRP protein expression"},
      {"measurement": "CC50 at 72 h", "setting": "BCRP (Q141K variant)", "result": 40.6, "unit": "µM"},
      {"measurement": "Increase of intracellular zearalenone levels on BCRP inhibition with Ko143", "setting": "BCRP in BeWo cells [8]", "result": 2.7, "unit": "fold"}
    ]}
  ]
}
